Tested on: HEK-293T
Experiment: Multiplex assay against HEK293T;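 on Population Tubulin-Different-Phenotype (%): share of the cells with healthy nuclei that show this phenotype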
Type: toxicity, cell-based
Conditions: human
Outline: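 Four dyes were applied at seeding to live cells: Hoechst33342, BioTracker Green Microtubule Cytoskeleton Dye, MitoTracker Red and Annexin V Alexa Fluor 680. Imaging after compound addition used a CQ1 microscope at 37°C and 5% CO2. CellPathfinder machine-learning gating then sorted cells into Hoechst high-intensity objects or normal cells, normal cells into healthy, pyknosed or fragmented nuclei, and pyknosed cells into mitotic or apoptotic, with tubulin, mitochondrial-mass and membrane-permeability phenotypes given as per cents of healthy-nucleus cells.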

[1] = 12 h, 1 µM, compound concentration 1 uM, replicate 1
[2] = 12 h, 1 µM, compound concentration 1 uM, replicate 2
[3] = 12 h, 10 µM, compound concentration 10 uM, replicate 1
[4] = 12 h, 10 µM, compound concentration 10 uM, replicate 2
[5] = 24 h, 1 µM, compound concentration 1 uM, replicate 1
[6] = 24 h, 1 µM, compound concentration 1 uM, replicate 2
[7] = 24 h, 10 µM, compound concentration 10 uM, replicate 1
[8] = 24 h, 10 µM, compound concentration 10 uM, replicate 2
[9] = 48 h, 1 µM, compound concentration 1 uM, replicate 1
[10] = 48 h, 1 µM, compound concentration 1 uM, replicate 2
[11] = 48 h, 10 µM, compound concentration 10 uM, replicate 1
[12] = 48 h, 10 µM, compound concentration 10 uM, replicate 2

CC(C)(C)NC[C@H](O)COc1nsnc1N1CCOCC1 [TIMOLOL]
Population Apoptotic (%) [1]: 47% | Population Fragmented Nuclei (%) [1]: 10% | Population Healthy Nuclei (%) [1]: 39% | Population Hoechst High Intensity Objects (%) [1]: 14% | Population Membrane Permeable-Phenotype (%) [1]: 4% | Population Mitochondria Different-Phenotype (%) [1]: 77% | Population Mitotic Cells (%) [1]: 52% | Population Normal (%) [1]: 85% | Population Pyknosed Nuclei (%) [1]: 50% | Population Tubulin-Different-Phenotype (%) [1]: 36% | Total Cell Count [1]: 281 | Population Apoptotic (%) [2]: 12% | Population Fragmented Nuclei (%) [2]: 5% | Population Healthy Nuclei (%) [2]: 48% | Population Hoechst High Intensity Objects (%) [2]: 3% | Population Membrane Permeable-Phenotype (%) [2]: 8% | Population Mitochondria Different-Phenotype (%) [2]: 19% | Population Mitotic Cells (%) [2]: 87% | Population Normal (%) [2]: 96% | Population Pyknosed Nuclei (%) [2]: 45% | Population Tubulin-Different-Phenotype (%) [2]: 22% | Total Cell Count [2]: 280 | Population Apoptotic (%) [3]: 55% | Population Fragmented Nuclei (%) [3]: 9% | Population Healthy Nuclei (%) [3]: 40% | Population Hoechst High Intensity Objects (%) [3]: 13% | Population Membrane Permeable-Phenotype (%) [3]: 2% | Population Mitochondria Different-Phenotype (%) [3]: 87% | Population Mitotic Cells (%) [3]: 44% | Population Normal (%) [3]: 86% | Population Pyknosed Nuclei (%) [3]: 49% | Population Tubulin-Different-Phenotype (%) [3]: 53% | Total Cell Count [3]: 293 | Population Apoptotic (%) [4]: 8% | Population Fragmented Nuclei (%) [4]: 3% | Population Healthy Nuclei (%) [4]: 50% | Population Hoechst High Intensity Objects (%) [4]: 3% | Population Membrane Permeable-Phenotype (%) [4]: 4% | Population Mitochondria Different-Phenotype (%) [4]: 23% | Population Mitotic Cells (%) [4]: 91% | Population Normal (%) [4]: 96% | Population Pyknosed Nuclei (%) [4]: 46% | Population Tubulin-Different-Phenotype (%) [4]: 17% | Total Cell Count [4]: 261 | Population Apoptotic (%) [5]: 49% | Population Fragmented Nuclei (%) [5]: 8% | Population Healthy Nuclei (%) [5]: 43% | Population Hoechst High Intensity Objects (%) [5]: 12% | Population Membrane Permeable-Phenotype (%) [5]: 1% | Population Mitochondria Different-Phenotype (%) [5]: 58% | Population Mitotic Cells (%) [5]: 50% | Population Normal (%) [5]: 87% | Population Pyknosed Nuclei (%) [5]: 47% | Population Tubulin-Different-Phenotype (%) [5]: 41% | Total Cell Count [5]: 293 | Population Apoptotic (%) [6]: 8% | Population Fragmented Nuclei (%) [6]: 7% | Population Healthy Nuclei (%) [6]: 67% | Population Hoechst High Intensity Objects (%) [6]: 1% | Population Membrane Permeable-Phenotype (%) [6]: 11% | Population Mitochondria Different-Phenotype (%) [6]: 12% | Population Mitotic Cells (%) [6]: 91% | Population Normal (%) [6]: 98% | Population Pyknosed Nuclei (%) [6]: 24% | Population Tubulin-Different-Phenotype (%) [6]: 30% | Total Cell Count [6]: 363 | Population Apoptotic (%) [7]: 44% | Population Fragmented Nuclei (%) [7]: 6% | Population Healthy Nuclei (%) [7]: 57% | Population Hoechst High Intensity Objects (%) [7]: 12% | Population Membrane Permeable-Phenotype (%) [7]: 2% | Population Mitochondria Different-Phenotype (%) [7]: 70% | Population Mitotic Cells (%) [7]: 55% | Population Normal (%) [7]: 87% | Population Pyknosed Nuclei (%) [7]: 35% | Population Tubulin-Different-Phenotype (%) [7]: 40% | Total Cell Count [7]: 360 | Population Apoptotic (%) [8]: 8% | Population Fragmented Nuclei (%) [8]: 3% | Population Healthy Nuclei (%) [8]: 71% | Population Hoechst High Intensity Objects (%) [8]: 3% | Population Membrane Permeable-Phenotype (%) [8]: 4% | Population Mitochondria Different-Phenotype (%) [8]: 17% | Population Mitotic Cells (%) [8]: 91% | Population Normal (%) [8]: 96% | Population Pyknosed Nuclei (%) [8]: 24% | Population Tubulin-Different-Phenotype (%) [8]: 18% | Total Cell Count [8]: 355 | Population Apoptotic (%) [9]: 52% | Population Fragmented Nuclei (%) [9]: 18% | Population Healthy Nuclei (%) [9]: 46% | Population Hoechst High Intensity Objects (%) [9]: 10% | Population Membrane Permeable-Phenotype (%) [9]: 6% | Population Mitochondria Different-Phenotype (%) [9]: 23% | Population Mitotic Cells (%) [9]: 47% | Population Normal (%) [9]: 89% | Population Pyknosed Nuclei (%) [9]: 34% | Population Tubulin-Different-Phenotype (%) [9]: 33% | Total Cell Count [9]: 373 | Population Apoptotic (%) [10]: 16% | Population Fragmented Nuclei (%) [10]: 5% | Population Healthy Nuclei (%) [10]: 82% | Population Hoechst High Intensity Objects (%) [10]: 2% | Population Mitochondria Different-Phenotype (%) [10]: 3% | Population Mitotic Cells (%) [10]: 83% | Population Normal (%) [10]: 97% | Population Pyknosed Nuclei (%) [10]: 12% | Population Tubulin-Different-Phenotype (%) [10]: 25% | Total Cell Count [10]: 733 | Population Apoptotic (%) [11]: 42% | Population Fragmented Nuclei (%) [11]: 12% | Population Healthy Nuclei (%) [11]: 65% | Population Hoechst High Intensity Objects (%) [11]: 5% | Population Membrane Permeable-Phenotype (%) [11]: 0% | Population Mitochondria Different-Phenotype (%) [11]: 23% | Population Mitotic Cells (%) [11]: 57% | Population Normal (%) [11]: 94% | Population Pyknosed Nuclei (%) [11]: 22% | Population Tubulin-Different-Phenotype (%) [11]: 20% | Total Cell Count [11]: 545 | Population Apoptotic (%) [12]: 6% | Population Fragmented Nuclei (%) [12]: 7% | Population Healthy Nuclei (%) [12]: 85% | Population Hoechst High Intensity Objects (%) [12]: 2% | Population Membrane Permeable-Phenotype (%) [12]: 2% | Population Mitochondria Different-Phenotype (%) [12]: 4% | Population Mitotic Cells (%) [12]: 93% | Population Normal (%) [12]: 97% | Population Pyknosed Nuclei (%) [12]: 7% | Population Tubulin-Different-Phenotype (%) [12]: 17% | Total Cell Count [12]: 660

— ChEMBL document CHEMBL4689842, “EUbOPEN Chemogenomics Library wave 1” (2021)
